Measured values published in ChEMBL document CHEMBL4007421, “Discovery and Preclinical Characterization of 3-((4-(4-Chlorophenyl)-7-fluoroquinoline-3-yl)sulfonyl)benzonitrile, a Novel Non-acetylenic Metabotropic Glutamate Receptor 5 (mGluR5) Negative Allosteric Modulator for Psychiatric Indications” (J Med Chem, 2017).

Columns and labels:
[1] = AUC in female beagle dog at 0.5 mg/kg, iv administered as infusion; assay type: ADME, organism-based, Canis lupus familiaris; details: in vivo
[2] = Volume of distribution in male beagle dog at 0.5 mg/kg, iv administered as infusion; assay type: ADME, organism-based, Canis lupus familiaris; details: in vivo
In short: (§1)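 Single-dose PK: i.v. and oral dosing in Crl:CD(SD) rats and beagle dogs, plus a pilot oral nasogastric study in Cynomolgus monkeys using a Type IV lipid formulation. Rat i.v. vehicle was 80% cosolvent. Monkeys were fasted from 2 h before until 2 h after dosing, n=3 per sex. Rats also received [14C]-labelled compound orally at 50 mg/kg, with total radioactivity followed. Parameters are means; monkey values are medians.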

[3] = Clearance in male beagle dog at 0.5 mg/kg, iv administered as infusion; assay type: ADME, organism-based, Canis lupus familiaris; details: in vivo
[4] = Terminal elimination half life in fasted female cynomolgus monkey at 9 mg/kg, po administered as single dose; assay type: ADME, organism-based, Macaca fascicularis; details: in vivo, read-out: beta t1/2 (converted); in short: as §1
[5] = molecular target: Metabotropic glutamate receptor 5 (Homo sapiens, UniProt P41594); assay: Negative allosteric modulation of human mGluR5a expressed in CHO cells assessed as reduction in DHPG-induced cytosolic Ca2+ influx after 10 to 20 mins by fluo-4/AM-dye based fluorometric analysis; assay type: functional, cell-based
[6] = test system: Rattus norvegicus; assay: Toxicity in po dosed Harlan-Wistar rat assessed as effect on ambulatory movement at 10 to 30 mg/kg, po by photocell-based activity monitor test; assay type: organism-based; details: in vivo
In short: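 Male Wistar rats were given 0, 10, 30 or 50 mg/kg p.o. Spontaneous locomotor activity (ambulatory movement) was recorded in a photocell-based activity monitor.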

[7] = AUC(0 to 8 hrs) in fasted male cynomolgus monkey at 9 mg/kg, po administered as single dose; assay type: ADME, organism-based, Macaca fascicularis; set-up: dose 9 mg/kg, time < 6 hr, route oral; details: in vivo
[8] = Cmax in female beagle dog at 0.5 mg/kg, iv administered as infusion; assay type: ADME, organism-based, Canis lupus familiaris; set-up: dose 0.5 mg/kg, route intravenous; details: in vivo
[9] = Clearance in female beagle dog at 0.5 mg/kg, iv administered as infusion; assay type: ADME, organism-based, Canis lupus familiaris; details: in vivo
[10] = Plasma concentration in po dosed Wistar rat dosed 1 hr prior to first daily trial by Morris water maze test; assay type: ADME, organism-based

Chain of Metabotropic glutamate receptor 5 (P41594 whole entry): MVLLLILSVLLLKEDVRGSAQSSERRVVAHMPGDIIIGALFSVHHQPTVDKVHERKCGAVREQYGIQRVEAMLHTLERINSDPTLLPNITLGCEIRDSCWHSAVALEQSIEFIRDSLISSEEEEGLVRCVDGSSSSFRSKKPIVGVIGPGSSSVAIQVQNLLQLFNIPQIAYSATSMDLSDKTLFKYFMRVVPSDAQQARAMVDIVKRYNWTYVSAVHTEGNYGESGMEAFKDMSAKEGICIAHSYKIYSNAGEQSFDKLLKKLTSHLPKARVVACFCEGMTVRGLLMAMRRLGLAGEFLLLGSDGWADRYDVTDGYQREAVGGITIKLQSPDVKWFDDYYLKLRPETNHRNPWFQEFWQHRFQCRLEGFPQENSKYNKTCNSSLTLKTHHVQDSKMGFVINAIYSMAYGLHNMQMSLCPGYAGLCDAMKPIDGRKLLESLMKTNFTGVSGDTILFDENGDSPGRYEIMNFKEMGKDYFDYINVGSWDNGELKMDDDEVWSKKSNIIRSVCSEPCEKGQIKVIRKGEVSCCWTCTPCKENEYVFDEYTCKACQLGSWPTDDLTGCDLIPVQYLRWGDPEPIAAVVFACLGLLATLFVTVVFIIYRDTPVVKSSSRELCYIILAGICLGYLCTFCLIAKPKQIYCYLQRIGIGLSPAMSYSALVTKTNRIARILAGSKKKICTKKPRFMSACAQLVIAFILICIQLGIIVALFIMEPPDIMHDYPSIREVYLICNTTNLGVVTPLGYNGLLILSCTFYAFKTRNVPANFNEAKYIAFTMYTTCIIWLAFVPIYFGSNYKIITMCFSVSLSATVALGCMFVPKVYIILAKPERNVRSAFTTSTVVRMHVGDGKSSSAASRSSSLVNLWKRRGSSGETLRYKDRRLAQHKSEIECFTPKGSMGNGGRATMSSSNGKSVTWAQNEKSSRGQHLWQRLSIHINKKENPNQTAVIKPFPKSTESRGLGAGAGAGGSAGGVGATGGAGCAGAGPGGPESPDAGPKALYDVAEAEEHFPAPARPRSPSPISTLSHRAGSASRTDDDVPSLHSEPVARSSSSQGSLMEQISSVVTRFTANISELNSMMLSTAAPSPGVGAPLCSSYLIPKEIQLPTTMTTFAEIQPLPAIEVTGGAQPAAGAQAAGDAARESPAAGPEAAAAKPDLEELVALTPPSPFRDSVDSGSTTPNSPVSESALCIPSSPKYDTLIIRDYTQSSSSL

Structure (SMILES): N#Cc1cccc(S(=O)(=O)c2cnc3cc(F)ccc3c2-c2ccc(Cl)cc2)c1
- AUC [1]: 2.22 µM·h
- Vd [2]: 8.6 L/kg
- clearance [3]: 6.43 mL/min/kg
- half-life [4]: 2.1 h
- IC50 [5]: 13 nM
- Activity [6]: Non-Toxic
- AUC(0-t) at 6 h [7]: 0.132 µM·h
- Cmax [8]: 1140 nM
- clearance [9]: 9.22 mL/min/kg
- concentration at 1 h [10]: 986 nM
